Results gathered from unrelated publications.
RET V804M: Proto-oncogene tyrosine-protein kinase receptor Ret (RET, Homo sapiens, UniProt P07949, V804M)
RET: Proto-oncogene tyrosine-protein kinase receptor Ret (RET, Homo sapiens, UniProt P07949)
RET V804L: Proto-oncogene tyrosine-protein kinase receptor Ret (RET, Homo sapiens, UniProt P07949, V804L)
RET M918T: Proto-oncogene tyrosine-protein kinase receptor Ret (RET, Homo sapiens, UniProt P07949, M918T)

Compound | target | test | setting | measurement | value
COc1cccc(CNC(=O)c2nc3scc(COCc4ccc(C(=O)O)cc4)c3c(=O)[nH]2)c1 | RET V804M | cell-free assay, competition with immobilised ligand | 1 µM | remaining binding | 95.3%
Cc1cccc(NC(=O)CNC(=O)c2ccccc2NS(=O)(=O)c2ccc3[nH]c(=O)[nH]c3c2)c1C | RET | enzyme activity, inhibitor, radiometric | 0.1 µM | remaining activity | 114%
Cc1ccc(C(=O)Nc2ccc(CN3CCN(C)CC3)c(C(F)(F)F)c2)cc1C#Cc1cnc2cccnn12 | RET V804L | enzyme activity | 23.5 nM | remaining activity | 17%
Nc1ncnc2occ(-c3ccc(NC(=O)Nc4cc(C(F)(F)F)ccc4F)cc3)c12 | RET V804L | cell-free assay | 20 µM | remaining signal | 0%
COc1cc(NC(=O)Nc2ccc(Br)cc2)cc2sc(NC(=O)c3ccccc3)nc12 | RET | enzyme activity, inhibitor, radiometric | 10 µM | remaining activity | 106%
CCCCN(CCCC)C(=O)CN1C[C@H](c2cc(OC)c3c(c2)OCO3)[C@@H](C(=O)O)[C@@H]1CC(C)(C)CCC | RET V804M | cell-free assay, competition with immobilised ligand | 1 µM | remaining binding | 100%
O=C(COc1ccc(Cl)cc1C(=O)Nc1ccccc1)Nc1cc(Cl)ccc1-n1cncn1 | RET | enzyme activity, inhibitor, radiometric | 0.1 µM | remaining activity | 107%
CS(=O)(=O)N1CCCC(NC(=O)[C@H](CCC2CCCCC2)NC(=O)c2ccc(CNC(=O)c3cnc4ccccn34)cc2)C1 (stereo partly drawn) | RET M918T | cell-free assay, competition with immobilised ligand | 0.1 µM | remaining binding | 93%
C[C@H]1CCN(c2nccc(-c3cnn4ncccc34)n2)C1 | RET V804M | binding | 1 µM | remaining binding | 84%
Cc1cc(NC(=O)c2cccc3cc(-c4cccc5[nH]nc(N)c45)ccc23)ccc1F | RET | enzyme activity, inhibitor | 0.1 µM | activity vs control | 37%
CCc1cccc(NC(=O)c2cc(-c3ccc(OC)c(S(N)(=O)=O)c3)[nH]n2)c1 | RET | enzyme activity, inhibitor, radiometric | 10 µM | remaining activity | 92.5%
Cc1ccc(NC(=O)c2ccc(C)c(C(F)(F)F)c2)cc1C#Cc1nn(C2CCC(O)CC2)c2ncnc(N)c12 (stereo not drawn) | RET V804M | cell-free assay | 10 µM | remaining signal | -2%
Nc1cnc(N2CCc3cc(S(=O)(=O)Nc4c(F)cc(Cl)cc4F)cc(N4CCCC4=O)c32)nc1 | RET | cell-free assay, competition with immobilised ligand | 1 µM | remaining binding | 89%
C=CC(=O)Nc1cc(Nc2nccc(Nc3cc(Cl)c(F)cc3C(C)(C)O)n2)c(OC)cc1N1CC[C@@H](N(C)C)C1 | RET V804M | enzyme activity, inhibitor | 1 µM | inhibition | -6%
COc1ccc(CN2C3CC2CN(c2ccc(-c4cc(OCC(C)(C)O)cn5ncc(C#N)c45)cn2)C3)cn1 | RET | thermal stability, DSF | 10 µM | ΔTm | 9.5 °C
CN(CCCC(F)(F)F)c1nccc(-c2cnn3ncccc23)n1 | RET M918T | binding | 1 µM | remaining binding | 99%
O=C1NC(c2ccccn2)Sc2ccccc21 (stereo not drawn) | RET V804M | cell-free assay, competition with immobilised ligand | 1 µM | remaining binding | 86%
COc1cc2ncnc(Nc3ccc(Oc4ccccc4)c(C)c3C)c2cc1OC | RET | enzyme activity, inhibitor | 1 µM | inhibition | 17%

Compound | target | test | setting | measurement | value
Cc1cc(C)c(-n2ccn3nc(-c4cccnc4)cc23)cc1NC(=O)c1cc(C#N)cc(S(F)(F)(F)(F)F)c1 | RET V804L | cell-free assay, competition with immobilised ligand | 0.1 µM | remaining binding | 93.6%
CC/C(=N\NC(=O)NCc1cccc(O)c1)c1ccc(O)c(C)c1O | Proto-oncogene tyrosine-protein kinase receptor Ret (RET, Homo sapiens, UniProt P07949, G691S) | enzyme activity, inhibitor | 0.1 µM | inhibition | 5.6%
c1cnn2ncc(-c3ccnc(N4CCC45COC5)n3)c2c1 | RET V804M | binding | 1 µM | remaining binding | 100%
Cc1cc(NC(=O)Nc2c(NC3CCCC3)c3ccccc3oc2=O)ccc1Br | RET | enzyme activity, inhibitor, radiometric | 10 µM | remaining activity | 67.7%
CCCOc1ccc(OC)c(F)c1C(=O)c1ccc(C(=O)N[C@@H]2CNC[C@H]2NC(=O)c2ccc3[nH]ncc3c2)cc1 | RET V804L | enzyme activity, inhibitor | 10 µM | remaining activity | 8%
CO[C@]1(C(=O)N[C@@H](C)c2ccc(-n3cc(F)cn3)nc2)CC[C@H](c2nc(C)cc(Nc3cc(C)[nH]n3)n2)CC1 | Proto-oncogene tyrosine-protein kinase receptor Ret (RET, Homo sapiens, UniProt P07949, L772A) | thermal stability, DSF | 10 µM | ΔTm | 11.7 °C
N[C@H]1CCN(c2nccc(-c3cnn4ncccc34)n2)C1 | RET M918T | binding | 1 µM | remaining binding | 90%
COCC(=O)Nc1cc(C(=O)NCc2ccc(C)c(F)c2)cc2ncn(CCc3ccccc3)c12 | RET | enzyme activity, inhibitor, radiometric | 0.1 µM | remaining activity | 133%
CCC(=N\O)/C(C)=C/c1ccc(F)cc1 | RET M918T | cell-free assay, competition with immobilised ligand | 1 µM | remaining binding | 100%
CC1CCCN1c1nccc(-c2cnn3ncccc23)n1 (stereo not drawn) | RET V804L | binding | 1 µM | remaining binding | 85%
CCOCCn1cc(C(=O)Nc2ccc(-n3nc(-c4cccnc4)cc3C(F)(F)F)cn2)ccc1=O | RET | cell-free assay, competition with immobilised ligand | 1 µM | remaining binding | 83%
Cc1cnc(NC2CCOCC2)nc1-n1cnc(C(=O)NC(CN)c2cc(F)cc(Cl)c2)c1 (stereo not drawn) | RET | enzyme activity, inhibitor, radiometric | 1 µM | remaining activity | 111%
N#CCCc1ccc2c(c1)-c1[nH]c3ccc([N+](=O)[O-])cc3c1CC(=O)N2 | RET | cell-free assay | 0.5 µM | remaining signal | 80.8%
CN(C)c1ncc(F)c(-c2cnn3ncccc23)n1 | RET | binding | 1 µM | remaining binding | 97%
Cc1ccc(-c2nn3c(=O)cc(CNC(=O)Nc4ccc(C)c(Cl)c4)nc3s2)cc1 | RET | enzyme activity, inhibitor, radiometric | 0.1 µM | remaining activity | 116%
C[C@@H]1CCN(C(=O)CC#N)C[C@@H]1N(C)c1ncnc2[nH]ccc12 | RET | cell-free assay | 0.5 µM | remaining signal | 92.4%
COc1ccc(OC)c(NC(=O)Nc2cc(OC)c3nc(NC(=O)c4ccccc4)sc3c2)c1 | RET | enzyme activity, inhibitor, radiometric | 0.1 µM | remaining activity | 114%
O=C1NC(=O)c2cc(Nc3ccc(F)cc3)c(Nc3ccc(F)cc3)cc21 | RET | cell-free assay | 0.5 µM | remaining signal | 104%
